The structures appear in SMILES notation. Active and inactive are the calls of the source. No cut-off for these calls is given here. Bounds are passed on as bounds.

The target of one assay is T1, Bile acid receptor (Homo sapiens, UniProt Q96RI1).
T1 sequence (Q96RI1 whole entry): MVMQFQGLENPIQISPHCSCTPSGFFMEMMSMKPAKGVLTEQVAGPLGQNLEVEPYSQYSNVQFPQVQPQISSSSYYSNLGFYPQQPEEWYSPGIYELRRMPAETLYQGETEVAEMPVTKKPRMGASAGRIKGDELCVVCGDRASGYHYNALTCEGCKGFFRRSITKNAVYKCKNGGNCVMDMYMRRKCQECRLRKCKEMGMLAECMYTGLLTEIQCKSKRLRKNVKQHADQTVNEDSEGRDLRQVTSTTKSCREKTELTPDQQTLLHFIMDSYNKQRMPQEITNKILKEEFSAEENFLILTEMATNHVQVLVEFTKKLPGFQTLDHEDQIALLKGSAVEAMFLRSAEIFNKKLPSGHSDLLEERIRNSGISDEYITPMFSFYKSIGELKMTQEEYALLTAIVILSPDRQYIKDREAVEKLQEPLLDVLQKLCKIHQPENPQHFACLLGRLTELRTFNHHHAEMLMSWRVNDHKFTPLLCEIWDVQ
The experiment in a line: Antagonist activity at human FXR expressed in CV-1 cells assessed as inhibition of CDCA-induced transactivation after 24 hrs by luciferase reporter gene assay. The format is functional, cell-based. The gist of the method: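 CV-1 cells in DMEM with 10% resin-charcoal-stripped FBS, 24 h at 37 °C, 5% CO2, then transiently co-transfected with pCMX-hFXR, CMXβ-GAL and Tk(EcRE)6-LUC. After 24 h, compounds were co-treated with 50 µM CDCA; harvest at 24 h. Luciferase normalized to β-galactosidase. Transfections in triplicate; experiments repeated more than three times.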

Assay [1] deals with T2, Progesterone receptor (Homo sapiens) (UniProt P06401).
T2 sequence (whole entry): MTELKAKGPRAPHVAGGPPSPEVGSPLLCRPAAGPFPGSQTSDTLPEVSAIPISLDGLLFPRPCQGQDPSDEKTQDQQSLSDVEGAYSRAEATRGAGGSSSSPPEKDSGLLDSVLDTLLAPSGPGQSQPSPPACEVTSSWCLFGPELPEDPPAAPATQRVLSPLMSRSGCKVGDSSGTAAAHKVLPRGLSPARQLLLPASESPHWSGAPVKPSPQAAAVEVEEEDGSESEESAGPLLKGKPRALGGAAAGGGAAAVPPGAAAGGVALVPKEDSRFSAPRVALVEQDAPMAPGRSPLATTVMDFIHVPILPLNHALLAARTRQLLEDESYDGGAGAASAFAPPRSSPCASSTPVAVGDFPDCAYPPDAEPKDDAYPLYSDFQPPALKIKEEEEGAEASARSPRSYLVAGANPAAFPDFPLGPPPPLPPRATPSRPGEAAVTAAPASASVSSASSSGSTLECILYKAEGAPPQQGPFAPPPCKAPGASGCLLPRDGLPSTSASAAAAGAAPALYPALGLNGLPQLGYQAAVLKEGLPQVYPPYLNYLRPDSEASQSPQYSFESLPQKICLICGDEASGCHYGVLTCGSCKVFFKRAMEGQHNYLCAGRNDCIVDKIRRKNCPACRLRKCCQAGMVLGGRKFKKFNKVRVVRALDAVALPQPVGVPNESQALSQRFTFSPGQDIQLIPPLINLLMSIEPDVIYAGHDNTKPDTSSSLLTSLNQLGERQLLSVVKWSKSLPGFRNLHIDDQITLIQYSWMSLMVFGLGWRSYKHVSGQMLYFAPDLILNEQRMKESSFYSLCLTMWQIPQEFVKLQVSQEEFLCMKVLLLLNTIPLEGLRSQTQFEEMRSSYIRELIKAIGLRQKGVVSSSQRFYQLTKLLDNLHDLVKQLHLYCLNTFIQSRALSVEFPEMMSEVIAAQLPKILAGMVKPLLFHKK
The experiment in a line: Effect on human Gal4-fused PR at 10 uM by luciferase reporter gene assay.

In assay [2] the target is T3, Glucocorticoid receptor (Homo sapiens) (UniProt P04150).
T3 sequence (whole entry): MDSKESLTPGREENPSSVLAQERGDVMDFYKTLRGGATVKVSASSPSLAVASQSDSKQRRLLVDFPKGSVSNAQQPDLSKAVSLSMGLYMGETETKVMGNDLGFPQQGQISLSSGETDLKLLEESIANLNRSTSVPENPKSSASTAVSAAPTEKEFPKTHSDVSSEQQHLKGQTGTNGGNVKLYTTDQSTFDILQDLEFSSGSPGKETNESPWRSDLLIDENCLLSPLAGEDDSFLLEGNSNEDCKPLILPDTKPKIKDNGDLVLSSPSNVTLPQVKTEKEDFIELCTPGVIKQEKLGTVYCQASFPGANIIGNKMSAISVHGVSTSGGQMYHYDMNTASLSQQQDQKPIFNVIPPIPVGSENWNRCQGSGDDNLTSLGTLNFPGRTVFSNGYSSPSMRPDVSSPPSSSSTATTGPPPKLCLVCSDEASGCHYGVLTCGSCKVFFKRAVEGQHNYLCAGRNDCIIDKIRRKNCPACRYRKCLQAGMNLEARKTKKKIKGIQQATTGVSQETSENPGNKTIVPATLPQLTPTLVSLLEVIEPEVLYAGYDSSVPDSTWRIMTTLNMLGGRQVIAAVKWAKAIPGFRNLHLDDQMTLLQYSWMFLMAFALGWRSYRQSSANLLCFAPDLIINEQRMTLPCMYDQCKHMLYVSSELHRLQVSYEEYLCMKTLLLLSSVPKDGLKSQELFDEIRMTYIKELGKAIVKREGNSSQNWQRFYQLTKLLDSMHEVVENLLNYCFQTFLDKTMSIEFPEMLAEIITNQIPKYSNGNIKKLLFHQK
The assay is described as follows: Effect on human Gal4-fused GR at 10 uM by luciferase reporter gene assay.

Assay [3] is described as follows: Cytotoxicity against african green monkey CV1 cells by MTT assay. The format is cell-based. Particulars: Chlorocebus aethiops, CV-1. In a few lines:
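CV-1 cells, viability read by MTT; each experiment repeated more than three times.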

Consider `CC(C)=CCCC1=C[C@@H](C/C(C)=C/CC[C@]2(C)C=Cc3cc(O)cc(C)c3O2)OC1=O` [2'-EPI-TUBERATOLIDE B], for which the IC50 at Bile acid receptor was found to be 2.5 µM; in assay [3], 30 µM. In addition, the result in assay [1] and in assay [2] was inactive.
On to `CC(C)=CCC/C(=C/CC/C(C)=C/CC[C@]1(C)C=Cc2cc(O)cc(C)c2O1)C(=O)O` [(R)-SARGACHROMENOL], for which the IC50 was found to be 9 µM on Bile acid receptor and 45 µM in assay [3]. The result in assay [1] and in assay [2] was inactive.
As for `CC(C)=CCC/C(=C/CC/C(C)=C/CC[C@@]1(C)C=Cc2cc(O)cc(C)c2O1)C(=O)O` [(S)-SARGACHROMENOL], the IC50 on Bile acid receptor was found to be 17 µM; in assay [3] it was 56 µM. The result in assay [1] and in assay [2] was inactive.
In the case of `CC(=O)CC/C=C(\C)C[C@@H]1C=C(CCC=C(C)C)C(=O)O1` [TUBERATOLIDE A], the figures for the IC50 (on Bile acid receptor; in assay [3]) were 3.9 µM and greater than 100 µM, respectively. For the same compound, the outcome in assay [1] and in assay [2] was inactive.
Take `CC(C)=CCCC1=C[C@@H](C/C(C)=C/CC[C@@]2(C)C=Cc3cc(O)cc(C)c3O2)OC1=O` [TUBERATOLIDE B]: the IC50 on Bile acid receptor was 1.5 µM; in assay [3], 31 µM. The outcome in assay [1] and in assay [2] was inactive.
As to `CC(C)=CCCC1=C[C@@H](C/C(C)=C/CC/C(C)=C/CC2=CC(=O)C=C(C)C2=O)OC1=O` [YEZOQUINOLIDE], the IC50 on Bile acid receptor came out at 5.9 µM; in assay [3], 50 µM. Further, the result in assay [1] and in assay [2] was inactive.

The values above are taken from ChEMBL document CHEMBL1667725, “Tuberatolides, potent FXR antagonists from the Korean marine tunicate Botryllus tuberatus” (J Nat Prod, 2011).
